Converted amounts (≈) assume the structure as drawn.
How the values were obtained:
Assay type in all cases: functional
Botrytis cinerea = experiment: Antifungal activity against Botrytis cinerea YM3061 after 72 hrs by disk diffusion method
How it was run: (§1)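 Paper-disk diffusion. Fungi grown on PDA at 28 °C; spores mixed into melted PDA at 1 × 10^6 spores/mL and poured into plates. Compounds in 50% aqueous DMSO, serially double diluted from 500 to 15.63 µg/mL, loaded onto sterile 6 mm paper disks. Dried disks placed on agar, incubated 28 °C for 72 h, inhibition zones then measured.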

Fusarium avenaceum = experiment: Antifungal activity against Fusarium avenaceum YM3065 after 72 hrs by disk diffusion method; how it was run: as §1
Aspergillus niger = experiment: Antifungal activity against Aspergillus niger YM3029 after 72 hrs by disk diffusion method; how it was run: as §1
Ophiostoma minus = experiment: Antifungal activity against Ophiostoma minus YM3429 after 72 hrs by disk diffusion method; how it was run: as §1
Fusarium verticillioides = experiment: Antifungal activity against Fusarium moniliforme YM3067 after 72 hrs by disk diffusion method; how it was run: as §1
Talaromyces islandicus = experiment: Antifungal activity against Penicillium islandicum YM3104 after 72 hrs by disk diffusion method; how it was run: as §1
Bipolaris maydis = experiment: Antifungal activity against Helminthosporium maydis YM3076 after 72 hrs by disk diffusion method; how it was run: as §1

Compound | MIC (Botrytis cinerea) [µg/mL] | MIC (Fusarium avenaceum) [µg/mL] | MIC (Aspergillus niger) [µg/mL] | MIC (Ophiostoma minus) [µg/mL] | MIC (Fusarium verticillioides) [µg/mL] | MIC (Talaromyces islandicus) [µg/mL] | MIC (Bipolaris maydis) [µg/mL]
C[C@@H]1C[C@@H](O)[C@@H](O)/C=C/C=C\C(=O)O1 | 500 (≈ 2520 µM) | > 500 | 125 (≈ 631 µM) | > 500 | > 500 | > 500 | 500 (≈ 2520 µM)
CC(=O)O[C@@H]1C[C@@H](C)OC(=O)CC[C@H](O)CC1=O | 250 (≈ 968 µM) | > 500 | 125 (≈ 484 µM) | > 500 | > 500 | 250 (≈ 968 µM) | 500 (≈ 1940 µM)
CC(=O)O[C@H]1/C=C/[C@@H]2O[C@@H]2C(=O)O[C@H](C)C[C@H]1O [7ALPHA-ACETOXYMULTIPLOLIDE A] | > 500 | > 500 | 125 (≈ 488 µM) | > 500 | > 500 | > 500 | > 500
CC(=O)O[C@@H]1C[C@@H](C)OC(=O)[C@H]2O[C@H]2/C=C/[C@@H]1O [8ALPHA-ACETOXYMULTIPLOLIDE A] | 62.5 (≈ 244 µM) | > 500 | 125 (≈ 488 µM) | 31.2 (≈ 122 µM) | 500 (≈ 1950 µM) | 250 (≈ 976 µM) | 500 (≈ 1950 µM)
C[C@@H]1C[C@@H](O)[C@@H](O)/C=C/[C@@H]2O[C@@H]2C(=O)O1 [MULTIPLOLIDE A] | > 500 | > 500 | 250 (≈ 1170 µM) | > 500 | > 500 | 250 (≈ 1170 µM) | 500 (≈ 2330 µM)
NYSTATIN | 31.2 | 62.5 | 15.6 | 31.2 | 62.5 | 15.6 | 31.2

From ChEMBL document CHEMBL1149879, “Ten-membered lactones from Phomopsis sp., an endophytic fungus of Azadirachta indica” (2008)
